Each structure is given as a SMILES string. pIC50: −log10 of the molar value. Active and inactive are the calls of the source. The calls are words filed in the database; no cut-off is given here.

One test concerns HL-60. Briefly: Cytotoxicity against human HL60 cells after 72 hrs by trypan blue assay. The test is classed as functional, cell-based. Particulars: HL-60, 72 h. The essentials:
(§1)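 A-431, HeLa and HL-60 cells at 4×10^4 per well, incubated 24 h. HeLa and A-431 then received fresh medium. Graded compound concentrations were added for a further 72 h at 37 °C, 5% CO2. Viability was counted by Trypan blue exclusion. IC50 is the concentration giving 50% reduction in cell number versus control: ≥3 independent experiments, triplicate samples, mean ± SD.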

A further test deals with HeLa. Briefly: Cytotoxicity against human HeLa cells after 72 hrs by trypan blue assay. In kind it is functional, cell-based. The gist of the method:
as §1

Test [1] deals with HUVEC. Briefly: Antiangiogenic activity in HUVEC cocultured with human PaSMC assessed as inhibition of capillary-like network formation at 25 nM after 72 hrs. In kind it is functional, cell-based. The essentials:
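RFP-expressing HUVEC (early passage, passage 5) co-seeded with pulmonary artery vSMC (5×10^4 PaSMC plus 10×10^3 HUVEC per well) in EGM-2, briefly spun at 200 g and allowed to attach for 3 h. Compounds were added at final 2–200 nM, two replicates per concentration, at 37 °C, 5% CO₂. Network was imaged at 72 h with automated imaging, and tube length was quantified by image analysis.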

The next test has as its system A-431. Nature of the test: Cytotoxicity against human A431 cells after 72 hrs by trypan blue assay. The test is classed as functional, cell-based. Particulars: A-431, 72 h. The essentials: as §1
The test system of test [2] is A2C12. Nature of the test: Cytotoxicity against mouse A2C12 cells after 24 to 96 hrs by MTS assay. In kind it is functional, cell-based. The essentials:
(§2)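 Mouse transgenic lines plated at 10^3 cells/well and left 24 h to attach. Drugs diluted in medium were added for 24 or 96 h. CellTiter 96 AQueous One (MTS) reagent was then added for 1 h at 37 °C, with absorbance read at 490 nm. Each condition was run in quintuplicate, and cytotoxicity was expressed as percent of controls.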
(Tetrazolium assays rely on reduction of a dye to a coloured formazan, in cell work by metabolically active cells.)

The test system of test [3] is yA3. Briefly: Induction apoptosis in mouse yA3 cells assessed as ROS production at 10 uM/L using DCFH-DA by flow cytometry relative to control. The test is classed as functional, cell-based. The essentials:
(§3)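 Transgenic mouse cells exposed to compound at 10 µmol/L. ROS generation was measured by flow cytometry using the probe DCFH-DA.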
Background: In flow cytometry, cells or beads pass a laser one at a time.

The test system of test [4] is yA7. Briefly: Cytotoxicity against mouse yA7 cells after 24 to 96 hrs by MTS assay. In kind it is functional, cell-based. The gist of the method: as §2
The subject of test [5] is yA3. Briefly: Cytotoxicity against mouse yA3 cells after 24 to 96 hrs by MTS assay. In kind it is functional, cell-based. The gist of the method: as §2
Test [6] deals with HUVEC. Nature of the test: Antiangiogenic activity in HUVEC cocultured with human PaSMC assessed as reduction of total tube length at 125 nM after 72 hrs. The test is classed as functional. More on the design: scale not given: the % may be the effect or the level left. The gist of the method:
(§4)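 Primary HUVEC (passage 5, retrovirally labelled with RFP) and pulmonary artery vSMC (passage 5) co-seeded at 5×10^4 PaSMC plus 10×10^3 HUVEC per well in EGM-2, briefly spun at 200 g, attached 3 h. Compounds were then added at final 2–200 nM, two replicates per concentration. Networks formed over 72 h at 37 °C, 5% CO2, followed by automated imaging and image analysis of tube formation.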

A further test is filed under the species Bos taurus. Nature of the test: Inhibition of calf thymus topoisomerase 1-mediated relaxation of supercoiled pBR322 at 100 uM after 60 mins using ethidium bromide staining by agarose gel electrophoresis. The essentials: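 Supercoiled pBR322 (0.25 µg) with 2 U calf thymus topoisomerase I and test compound, 60 min at 37 °C in 20 µl reaction buffer. Stopped with SDS/bromophenol blue/glycerol plus 50 µg/mL proteinase K, 30 min at 37 °C. Run on 1% agarose at room temperature, stained with ethidium bromide 1 µg/mL in TAE, imaged under UV.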

The test system of test [7] is yD12. Briefly: Cytotoxicity against mouse yD12 cells after 24 to 96 hrs by MTS assay. The test is classed as functional, cell-based. The gist of the method: as §2
In test [8] the test system is Craf/Cmyc. Nature of the test: Cytotoxicity against mouse Craf/Cmyc cells after 24 to 96 hrs by MTS assay. In kind it is functional, cell-based. The gist of the method:
as §2

The subject of test [9] is HUVEC. Briefly: Antiangiogenic activity in HUVEC cocultured with human PaSMC assessed as morphological changes up to 200 nM after 72 hrs. The test is classed as functional, cell-based. The gist of the method:
as §4

The subject of a further test is A2B1. Briefly: Cytotoxicity against mouse A2B1 cells after 24 to 96 hrs by MTS assay. The test is classed as functional, cell-based. The essentials: as §2
A further test has as its system Nucleic Acid. Nature of the test: Binding affinity to salmon testes DNA by linear flow dichroism analysis. In kind it is nucleic-acid assay. Particulars: Salmonidae. The gist of the method: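 Salmon testes DNA (1.9 × 10^-3 M) in ETN buffer (10 mM Tris, 10 mM NaCl, 1 mM EDTA, pH 7). Linear dichroism spectra were recorded at 25 °C over a range of [drug]/[DNA] ratios on a spectropolarimeter converted for LD.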

Test [10] is filed under the species Mus musculus. Briefly: Induction apoptosis in mouse betaD10 cells assessed as ROS production at 10 uM/L using DCFH-DA by flow cytometry relative to control. In kind it is functional, cell-based. The essentials: as §3
Another test has as its system yD1. Briefly: Induction apoptosis in mouse yD1 cells assessed as ROS production at 10 uM/L using DCFH-DA by flow cytometry relative to control. The test is classed as functional, cell-based. The essentials:
as §3

Test [11] concerns B3. Nature of the test: Cytotoxicity against mouse B3 cells after 24 to 96 hrs by MTS assay. The test is classed as functional, cell-based. The gist of the method:
as §2

Test [12] is filed under the species Mus musculus. Briefly: Cytotoxicity against mouse betaD5 cells after 24 to 96 hrs by MTS assay. In kind it is functional, cell-based. The gist of the method:
as §2

Test [13] relates to yB8. Nature of the test: Cytotoxicity against mouse yB8 cells after 24 to 96 hrs by MTS assay. The test is classed as functional, cell-based. The gist of the method:
as §2

In test [14] the test system is yA7. Nature of the test: Induction apoptosis in mouse yA7 cells assessed as ROS production at 10 uM/L using DCFH-DA by flow cytometry relative to control. In kind it is functional, cell-based. The essentials:
as §3

Test [15] has as its system Craf/Cmyc. Nature of the test: Induction apoptosis in mouse Craf/Cmyc cells assessed as ROS production at 10 uM/L using DCFH-DA by flow cytometry relative to control. In kind it is functional, cell-based. The essentials:
as §3

Test [16] is filed under the species Mus musculus. Nature of the test: Cytotoxicity against mouse betaD10 cells after 24 to 96 hrs by MTS assay. The test is classed as functional, cell-based. The gist of the method:
as §2

The target in test [17] is DNA topoisomerase 2-alpha (Homo sapiens) (UniProt P11388). Briefly: Inhibition of human recombinant topoisomerase 2alpha-mediated relaxation of supercoiled pBR322 at up to 100 uM after 60 mins using ethidium bromide staining by agarose gel electrophoresis. The essentials: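 Supercoiled pBR322 (0.25 µg) with 1 U human recombinant topoisomerase IIα and test compound, 60 min at 37 °C in 20 µl reaction buffer. Stopped with SDS/bromophenol blue/glycerol plus 50 µg/mL proteinase K, 30 min at 37 °C. Separated on 1% agarose at room temperature, ethidium bromide stained (1 µg/mL, TAE), UV-visualized.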

The subject of test [18] is A2C12. Nature of the test: Induction apoptosis in mouse A2C12 cells assessed as ROS production at 10 uM/L using DCFH-DA by flow cytometry relative to control. In kind it is functional, cell-based. The essentials:
as §3

Test [19] deals with yD12. Briefly: Induction apoptosis in mouse yD12 cells assessed as ROS production at 10 uM/L using DCFH-DA by flow cytometry relative to control. In kind it is functional, cell-based. The essentials:
as §3

The species named for test [20] is Mus musculus. Briefly: Induction apoptosis in mouse betaD5 cells assessed as ROS production at 10 uM/L using DCFH-DA by flow cytometry relative to control. In kind it is functional, cell-based. The essentials: as §3
Test [21] has as its system yB8. Nature of the test: Induction apoptosis in mouse yB8 cells assessed as ROS production at 10 uM/L using DCFH-DA by flow cytometry relative to control. In kind it is functional, cell-based. The gist of the method:
as §3

Test [22] relates to B3. Briefly: Induction apoptosis in mouse B3 cells assessed as ROS production at 10 uM/L using DCFH-DA by flow cytometry relative to control. The test is classed as functional, cell-based. The gist of the method: as §3

Sequence of DNA topoisomerase 2-alpha (Homo sapiens) (P11388 whole entry): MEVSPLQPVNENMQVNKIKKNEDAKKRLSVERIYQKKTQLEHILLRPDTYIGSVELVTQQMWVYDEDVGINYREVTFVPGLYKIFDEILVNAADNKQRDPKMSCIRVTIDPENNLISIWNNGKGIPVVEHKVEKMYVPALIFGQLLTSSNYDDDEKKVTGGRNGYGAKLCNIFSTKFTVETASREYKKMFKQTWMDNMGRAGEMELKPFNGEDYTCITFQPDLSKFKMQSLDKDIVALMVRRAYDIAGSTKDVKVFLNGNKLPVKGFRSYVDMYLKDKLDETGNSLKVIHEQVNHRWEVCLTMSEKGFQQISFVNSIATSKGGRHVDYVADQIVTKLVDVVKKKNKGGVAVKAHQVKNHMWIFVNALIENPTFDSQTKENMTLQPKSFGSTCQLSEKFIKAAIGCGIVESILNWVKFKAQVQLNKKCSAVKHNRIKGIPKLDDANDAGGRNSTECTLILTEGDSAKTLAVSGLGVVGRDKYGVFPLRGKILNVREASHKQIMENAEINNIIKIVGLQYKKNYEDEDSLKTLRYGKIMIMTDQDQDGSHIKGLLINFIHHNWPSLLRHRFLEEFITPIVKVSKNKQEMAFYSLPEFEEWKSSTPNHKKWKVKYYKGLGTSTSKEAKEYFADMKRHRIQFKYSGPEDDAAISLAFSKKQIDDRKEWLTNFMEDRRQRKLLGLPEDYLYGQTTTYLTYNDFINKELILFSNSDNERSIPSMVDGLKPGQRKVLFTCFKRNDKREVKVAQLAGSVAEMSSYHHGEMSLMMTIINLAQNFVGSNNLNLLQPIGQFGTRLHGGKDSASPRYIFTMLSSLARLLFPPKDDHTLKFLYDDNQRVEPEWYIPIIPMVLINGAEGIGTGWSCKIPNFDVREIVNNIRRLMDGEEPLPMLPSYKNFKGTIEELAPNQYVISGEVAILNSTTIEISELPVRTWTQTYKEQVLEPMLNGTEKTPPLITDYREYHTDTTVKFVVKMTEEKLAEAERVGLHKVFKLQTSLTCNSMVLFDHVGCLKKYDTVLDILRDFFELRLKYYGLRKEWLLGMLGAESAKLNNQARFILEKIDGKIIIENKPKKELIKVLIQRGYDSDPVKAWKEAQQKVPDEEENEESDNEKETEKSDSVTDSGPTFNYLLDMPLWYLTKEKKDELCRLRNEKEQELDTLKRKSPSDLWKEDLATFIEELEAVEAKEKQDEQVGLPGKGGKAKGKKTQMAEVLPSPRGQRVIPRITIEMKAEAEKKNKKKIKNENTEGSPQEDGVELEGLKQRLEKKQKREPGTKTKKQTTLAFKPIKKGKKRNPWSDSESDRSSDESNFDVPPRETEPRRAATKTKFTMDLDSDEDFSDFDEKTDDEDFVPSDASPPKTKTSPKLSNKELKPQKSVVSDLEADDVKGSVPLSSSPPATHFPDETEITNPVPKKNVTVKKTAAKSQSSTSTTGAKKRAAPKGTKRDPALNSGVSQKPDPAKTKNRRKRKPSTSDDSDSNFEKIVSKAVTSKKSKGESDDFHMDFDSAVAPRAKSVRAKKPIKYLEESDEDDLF

A word on the pIC50: it is the negative decadic logarithm of the IC50, by convention in mol/L. Turning to `CC[C@@]1(O)C(=O)OCc2c1cc1n(c2=O)Cc2cc3ccccc3nc2-1` [CAMPTOTHECIN], the pIC50 in the test with HL-60 was 7.77; with HeLa, 8.05; with A-431, 7.96. For the same compound, the inhibition entry in the test with HUVEC [1] was “Active”.
With `CC[C@@]1(OC(=O)NCCNC(=O)CCCSSCCCC(=O)NCCNC(=O)O[C@]2(CC)C(=O)OCc3c2cc2n(c3=O)Cc3cc4ccccc4nc3-2)C(=O)OCc2c1cc1n(c2=O)Cc2cc3ccccc3nc2-1`, the outcome in the test on A2C12 [2], in the test on yA3 [3], with yA7 [4], in the test with yA3 [5], with yD12 [7] and in the test with Craf/Cmyc [8] was Active. Besides, the outcome with A2B1, in the test listed under Mus musculus [10], in the test with yD1, with B3 [11], in the test listed under Mus musculus [12] and with yB8 [13] was Active. Moreover, the outcome with yA7 [14], in the test on Craf/Cmyc [15], in the test filed under Mus musculus [16], in the test with A2C12 [18], in the test on yD12 [19] and in the test listed under Mus musculus [20] was Active. For the same compound, the outcome in the test with yB8 [21] and with B3 [22] was Active. Also, the pIC50 in the test on HL-60 was 6.54; in the test with HeLa it was 6.77; with A-431 it was 7.52. Moreover, the Activity in the test on HUVEC [6] is recorded as 50%. Also, the result (in the test filed under Bos taurus; in the test with HUVEC [9]; in the test with Nucleic Acid; in test [17]) was inactive.
